Assay results published in ChEMBL document CHEMBL3596177.
Activity calls are given as the source filed them. The calls are words filed in the database; no cut-off is given here.

What was measured:
[1] = Inhibition of Mycobacterium tuberculosis protein tyrosine phosphatase B expressed in Escherichia coli BL21/DE using pNPP substrate by spectrophotometry
Procedure, shortened: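 His-tagged mPTPB from pET28b in E. coli BL21/DE3, purified on Ni-NTA. The assay ran at 25°C in 50 mM 3,3-dimethylglutarate pH 7.0 with 1 mM EDTA, ionic strength 0.15 M (NaCl). Enzyme was added last, the reaction was quenched after 10 min with NaOH, and A405 was read. IC50 was fitted as AI/A0 = IC50/(IC50+[I]).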

[2] = molecular target: Dual specificity protein phosphatase 3 (Homo sapiens, UniProt P51452); assay: Inhibition of human VHR using pNPP substrate by spectrophotometry
[3] = molecular target: T1, Tyrosine-protein phosphatase non-receptor type 1 (Homo sapiens, UniProt P18031); assay: Inhibition of human PTP1B using pNPP substrate by spectrophotometry
T1 sequence (P18031 whole entry): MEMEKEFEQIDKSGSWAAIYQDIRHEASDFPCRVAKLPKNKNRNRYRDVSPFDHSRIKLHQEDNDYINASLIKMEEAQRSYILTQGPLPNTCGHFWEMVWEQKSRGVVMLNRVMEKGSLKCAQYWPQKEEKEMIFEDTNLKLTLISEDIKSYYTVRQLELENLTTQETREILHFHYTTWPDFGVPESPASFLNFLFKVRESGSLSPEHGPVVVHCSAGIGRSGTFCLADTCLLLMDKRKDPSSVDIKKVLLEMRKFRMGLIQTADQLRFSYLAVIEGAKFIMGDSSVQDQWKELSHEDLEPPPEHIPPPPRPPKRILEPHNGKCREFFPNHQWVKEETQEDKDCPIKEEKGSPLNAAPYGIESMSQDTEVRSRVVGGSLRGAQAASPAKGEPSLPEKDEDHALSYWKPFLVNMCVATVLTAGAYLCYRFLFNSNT

Laforin = molecular target: T2, Laforin (Homo sapiens, UniProt O95278); assay: Inhibition of human laforin using pNPP substrate by spectrophotometry
T2 sequence (O95278 whole entry): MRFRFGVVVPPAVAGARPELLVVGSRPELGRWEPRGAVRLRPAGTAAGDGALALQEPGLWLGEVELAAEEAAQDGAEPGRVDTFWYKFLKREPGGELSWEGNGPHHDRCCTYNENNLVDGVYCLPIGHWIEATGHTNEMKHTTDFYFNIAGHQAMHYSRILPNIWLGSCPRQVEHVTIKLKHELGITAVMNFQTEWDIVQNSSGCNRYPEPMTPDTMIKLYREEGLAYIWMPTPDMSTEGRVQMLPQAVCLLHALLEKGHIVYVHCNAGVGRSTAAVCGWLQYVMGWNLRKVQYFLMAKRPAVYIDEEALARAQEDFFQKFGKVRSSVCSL

[4] = Selectivity index, ratio of IC50 for human PTP-Meg2 to IC50 for Mycobacterium tuberculosis protein tyrosine phosphatase B
[5] = molecular target: Tyrosine-protein phosphatase non-receptor type 6 (Homo sapiens, UniProt P29350); assay: Inhibition of human SHP1 using pNPP substrate by spectrophotometry
[6] = Selectivity index, ratio of IC50 for human SHP1 to IC50 for Mycobacterium tuberculosis protein tyrosine phosphatase B
[7] = Selectivity index, ratio of IC50 for human laforin to IC50 for Mycobacterium tuberculosis protein tyrosine phosphatase B
[8] = Selectivity index, ratio of IC50 for human VHR to IC50 for Mycobacterium tuberculosis protein tyrosine phosphatase B
[9] = Non-competitive inhibition of Mycobacterium tuberculosis protein tyrosine phosphatase B expressed in Escherichia coli BL21/DE using pNPP substrate by spectrophotometry based Lineweaver-Burk plot analysis
[10] = Selectivity index, ratio of IC50 for human CD45 to IC50 for Mycobacterium tuberculosis protein tyrosine phosphatase B
[11] = molecular target: Receptor-type tyrosine-protein phosphatase epsilon (Homo sapiens, UniProt P23469); assay: Inhibition of human PTPepsilon using pNPP substrate by spectrophotometry
[12] = molecular target: T3, Tyrosine-protein phosphatase non-receptor type 11 (Homo sapiens, UniProt Q06124); assay: Inhibition of human SHP2 using pNPP substrate by spectrophotometry
T3 sequence (Q06124 whole entry): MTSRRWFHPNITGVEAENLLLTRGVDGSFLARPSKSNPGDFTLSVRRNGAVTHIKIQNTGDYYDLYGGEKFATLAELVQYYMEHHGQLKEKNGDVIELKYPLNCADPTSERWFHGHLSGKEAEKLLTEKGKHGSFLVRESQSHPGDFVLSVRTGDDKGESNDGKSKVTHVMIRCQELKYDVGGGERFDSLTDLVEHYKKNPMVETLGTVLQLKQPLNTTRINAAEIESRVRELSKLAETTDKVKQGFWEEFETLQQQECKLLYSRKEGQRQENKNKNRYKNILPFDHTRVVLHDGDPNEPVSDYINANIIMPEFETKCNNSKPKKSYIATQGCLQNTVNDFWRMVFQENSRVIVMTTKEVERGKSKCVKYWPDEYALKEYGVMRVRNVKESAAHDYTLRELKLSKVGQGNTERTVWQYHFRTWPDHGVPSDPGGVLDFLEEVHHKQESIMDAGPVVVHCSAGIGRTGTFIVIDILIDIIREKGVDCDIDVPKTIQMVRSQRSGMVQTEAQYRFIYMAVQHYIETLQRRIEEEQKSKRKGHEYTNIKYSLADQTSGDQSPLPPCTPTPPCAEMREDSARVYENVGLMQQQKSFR

RAW264.7 [13] = assay: Inhibition of Mycobacterium tuberculosis protein tyrosine phosphatase B transfected in mouse RAW264.7 cells assessed as increase in ERK1/2 phosphorylation at 5 and 10 uM incubated for 1 hr followed by with IFNgamma stimulation for 1 hr by Western blotting method; assay type: cell-based
Procedure, shortened: (§1)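 RAW264.7 mouse macrophages transfected with mPTPB, grown in DMEM with 10% FBS, penicillin/streptomycin, 37°C, 5% CO2. Cells were seeded at 4 x 10⁴ per well and treated next day with inhibitor for 1 h, then with IFN-γ (200 U/ml) for 1 h. They were washed with cold PBS and lysed on ice 30 min. Cleared lysates were Western blotted for phospho-Erk1/2 and phospho-Akt.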

[14] = Selectivity index, ratio of IC50 for human PTP1B to IC50 for Mycobacterium tuberculosis protein tyrosine phosphatase B
[15] = molecular target: T4, Receptor-type tyrosine-protein phosphatase C (Homo sapiens, UniProt P08575); assay: Inhibition of human CD45 using pNPP substrate by spectrophotometry
T4 sequence (P08575 whole entry): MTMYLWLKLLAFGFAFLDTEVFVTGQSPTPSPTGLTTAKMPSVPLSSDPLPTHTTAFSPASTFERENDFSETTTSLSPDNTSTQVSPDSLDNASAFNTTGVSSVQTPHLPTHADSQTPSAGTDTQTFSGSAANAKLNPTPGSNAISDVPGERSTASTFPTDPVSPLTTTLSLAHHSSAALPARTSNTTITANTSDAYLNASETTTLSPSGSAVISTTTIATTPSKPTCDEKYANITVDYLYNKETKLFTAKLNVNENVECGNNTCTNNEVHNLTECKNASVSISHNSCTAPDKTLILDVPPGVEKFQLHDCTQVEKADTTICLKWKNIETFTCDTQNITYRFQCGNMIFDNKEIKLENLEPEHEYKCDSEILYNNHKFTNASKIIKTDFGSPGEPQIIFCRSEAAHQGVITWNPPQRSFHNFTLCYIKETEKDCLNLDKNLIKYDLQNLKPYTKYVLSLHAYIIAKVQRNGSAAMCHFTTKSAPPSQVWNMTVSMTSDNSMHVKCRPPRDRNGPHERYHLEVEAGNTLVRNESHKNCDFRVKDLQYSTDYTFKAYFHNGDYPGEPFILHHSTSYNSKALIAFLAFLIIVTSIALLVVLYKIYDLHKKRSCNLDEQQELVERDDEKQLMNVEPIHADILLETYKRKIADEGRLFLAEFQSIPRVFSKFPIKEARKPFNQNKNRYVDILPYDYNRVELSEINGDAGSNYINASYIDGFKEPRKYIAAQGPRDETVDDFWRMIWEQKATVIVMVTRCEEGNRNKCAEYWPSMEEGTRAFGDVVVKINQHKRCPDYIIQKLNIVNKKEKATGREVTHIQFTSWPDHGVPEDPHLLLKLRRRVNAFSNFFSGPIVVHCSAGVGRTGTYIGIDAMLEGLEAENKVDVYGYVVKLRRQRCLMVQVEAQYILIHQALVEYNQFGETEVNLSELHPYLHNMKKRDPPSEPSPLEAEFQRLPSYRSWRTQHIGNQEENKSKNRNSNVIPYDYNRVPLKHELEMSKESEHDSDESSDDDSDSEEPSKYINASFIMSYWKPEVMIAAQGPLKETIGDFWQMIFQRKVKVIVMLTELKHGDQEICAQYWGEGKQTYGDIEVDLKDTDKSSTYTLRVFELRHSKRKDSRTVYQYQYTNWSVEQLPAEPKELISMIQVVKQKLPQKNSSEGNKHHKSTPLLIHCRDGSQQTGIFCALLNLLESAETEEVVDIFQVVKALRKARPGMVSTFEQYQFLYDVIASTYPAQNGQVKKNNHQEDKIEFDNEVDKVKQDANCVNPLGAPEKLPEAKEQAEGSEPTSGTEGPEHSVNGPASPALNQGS

[16] = molecular target: T5, Tyrosine-protein phosphatase non-receptor type 9 (Homo sapiens, UniProt P43378); assay: Inhibition of human PTP-Meg2 using pNPP substrate by spectrophotometry
T5 sequence (P43378 whole entry): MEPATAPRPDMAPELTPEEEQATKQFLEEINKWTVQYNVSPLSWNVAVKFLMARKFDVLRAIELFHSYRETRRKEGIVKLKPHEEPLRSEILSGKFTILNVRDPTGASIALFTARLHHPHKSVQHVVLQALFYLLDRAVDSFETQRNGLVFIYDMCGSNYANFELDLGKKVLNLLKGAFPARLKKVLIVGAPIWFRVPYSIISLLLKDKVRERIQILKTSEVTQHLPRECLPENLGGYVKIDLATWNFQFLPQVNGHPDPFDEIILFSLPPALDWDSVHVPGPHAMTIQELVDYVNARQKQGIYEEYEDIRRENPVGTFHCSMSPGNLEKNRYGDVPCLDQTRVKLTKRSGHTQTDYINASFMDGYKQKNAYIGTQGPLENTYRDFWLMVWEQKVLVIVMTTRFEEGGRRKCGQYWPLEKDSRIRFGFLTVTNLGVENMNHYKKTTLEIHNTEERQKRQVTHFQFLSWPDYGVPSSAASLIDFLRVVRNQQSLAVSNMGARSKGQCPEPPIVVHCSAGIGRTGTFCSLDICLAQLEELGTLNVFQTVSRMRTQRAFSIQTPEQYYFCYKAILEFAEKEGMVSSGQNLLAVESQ

[17] = Selectivity index, ratio of IC50 for human SHP2 to IC50 for Mycobacterium tuberculosis protein tyrosine phosphatase B
[18] = Selectivity index, ratio of IC50 for human PTPepsilon to IC50 for Mycobacterium tuberculosis protein tyrosine phosphatase B
RAW264.7 [19] = assay: Inhibition of Mycobacterium tuberculosis protein tyrosine phosphatase B transfected in mouse RAW264.7 cells assessed as reduction in AKT phosphorylation at 5 and 10 uM incubated for 1 hr followed by with IFNgamma stimulation for 1 hr by Western blotting method; assay type: cell-based; procedure, shortened: as §1
RAW264.7 [20] = assay: Inhibition of Mycobacterium tuberculosis protein tyrosine phosphatase B transfected in mouse RAW264.7 cells assessed as reduction in AKT phosphorylation at 10 uM incubated for 1 hr followed by with IFNgamma stimulation for 1 hr by Western blotting method; assay type: cell-based; procedure, shortened: as §1
RAW264.7 [21] = assay: Inhibition of Mycobacterium tuberculosis protein tyrosine phosphatase B transfected in mouse RAW264.7 cells assessed as increase in ERK1/2 phosphorylation at 10 uM incubated for 1 hr followed by with IFNgamma stimulation for 1 hr by Western blotting method; assay type: cell-based; procedure, shortened: as §1

Tyrosine-protein phosphatase non-receptor type 6, sequence (P29350 whole entry): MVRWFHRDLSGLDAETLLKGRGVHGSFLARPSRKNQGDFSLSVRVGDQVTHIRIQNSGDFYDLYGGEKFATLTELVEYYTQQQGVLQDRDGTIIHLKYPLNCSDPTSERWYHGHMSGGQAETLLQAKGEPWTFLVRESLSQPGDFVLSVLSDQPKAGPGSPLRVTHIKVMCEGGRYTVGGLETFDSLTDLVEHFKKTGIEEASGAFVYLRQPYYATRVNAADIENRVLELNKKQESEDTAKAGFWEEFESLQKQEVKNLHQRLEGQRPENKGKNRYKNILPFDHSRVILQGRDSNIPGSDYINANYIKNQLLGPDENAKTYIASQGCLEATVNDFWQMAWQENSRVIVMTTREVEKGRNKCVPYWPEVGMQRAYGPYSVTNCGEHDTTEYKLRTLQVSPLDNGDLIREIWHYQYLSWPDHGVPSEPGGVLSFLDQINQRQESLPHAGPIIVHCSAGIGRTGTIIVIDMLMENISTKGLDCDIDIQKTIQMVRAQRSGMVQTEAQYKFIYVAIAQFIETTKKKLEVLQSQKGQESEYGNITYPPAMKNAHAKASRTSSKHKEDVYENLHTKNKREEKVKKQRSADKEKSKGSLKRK
Receptor-type tyrosine-protein phosphatase epsilon, sequence (P23469 whole entry): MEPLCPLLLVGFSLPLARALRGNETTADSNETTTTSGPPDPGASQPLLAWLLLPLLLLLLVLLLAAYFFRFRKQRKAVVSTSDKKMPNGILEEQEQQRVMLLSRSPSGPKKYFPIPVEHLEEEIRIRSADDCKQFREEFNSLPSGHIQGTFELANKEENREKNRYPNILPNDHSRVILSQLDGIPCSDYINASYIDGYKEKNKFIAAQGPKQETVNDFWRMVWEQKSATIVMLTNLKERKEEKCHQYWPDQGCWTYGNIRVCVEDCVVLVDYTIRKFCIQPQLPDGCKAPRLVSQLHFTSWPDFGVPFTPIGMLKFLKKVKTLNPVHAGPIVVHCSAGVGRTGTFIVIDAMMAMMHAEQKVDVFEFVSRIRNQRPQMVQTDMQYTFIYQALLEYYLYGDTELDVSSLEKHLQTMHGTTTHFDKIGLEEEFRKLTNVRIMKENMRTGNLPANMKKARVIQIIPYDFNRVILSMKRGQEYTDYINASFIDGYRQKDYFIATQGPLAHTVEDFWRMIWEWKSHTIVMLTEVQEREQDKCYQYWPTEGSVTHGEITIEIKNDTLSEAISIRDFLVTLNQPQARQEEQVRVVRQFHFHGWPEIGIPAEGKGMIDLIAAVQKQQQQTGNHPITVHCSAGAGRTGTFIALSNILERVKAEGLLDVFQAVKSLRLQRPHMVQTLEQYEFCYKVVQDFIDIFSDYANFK
Dual specificity protein phosphatase 3, sequence (P51452 whole entry): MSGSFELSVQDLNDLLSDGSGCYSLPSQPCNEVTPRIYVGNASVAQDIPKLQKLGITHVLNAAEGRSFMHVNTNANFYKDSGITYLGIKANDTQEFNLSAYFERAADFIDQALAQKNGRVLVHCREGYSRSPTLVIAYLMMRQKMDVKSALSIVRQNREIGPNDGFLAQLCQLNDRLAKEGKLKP

O=C(O)c1cc2sc(Nc3ccccc3Cl)nc2cc1O
IC50 [1]: 30 µM

O=C(O)c1cc2sc(Nc3ccc([N+](=O)[O-])cc3)nc2cc1O
IC50 [1]: 50 µM

O=C(O)c1cc2sc(Nc3ccc(F)cc3)nc2cc1O
IC50 [1]: 65 µM

O=C1COc2cc(O)c(C(=O)O)cc2N1
IC50 [1]: > 100 µM

O=C(O)c1cc2sc(Nc3ccc(Cl)cc3Cl)nc2cc1O
IC50 [1]: 5 µM

O=C(O)c1cc2sc(Nc3cccc(Br)c3)nc2cc1O
IC50 [2]: 43 µM | IC50 [3]: 65 µM | IC50 (Laforin): 56 µM | Ratio IC50 [4]: > 20 | IC50 [5]: 78 µM | Ratio IC50 [6]: > 20 | IC50 [1]: 2 µM | Ratio IC50 [7]: > 20 | Ratio IC50 [8]: > 20 | Ki [9]: 1.5 µM | Ratio IC50 [10]: > 20 | IC50 [11]: > 400 µM | IC50 [12]: 50 µM | inhibition (RAW264.7 [13]): Dose-dependent effect | Ratio IC50 [14]: > 20 | IC50 [15]: > 100 µM | IC50 [16]: 69 µM | Ratio IC50 [17]: > 20 | Ratio IC50 [18]: > 20 | inhibition (RAW264.7 [19]): Dose-dependent effect

CCNc1nc2cc(C(=O)O)c(O)cc2o1
IC50 [1]: > 100 µM

O=C(O)c1cc2sc(Nc3cccc4ccccc34)nc2cc1O
IC50 [1]: 60 µM

Cc1ccccc1Nc1nc2cc(O)c(C(=O)O)cc2s1
IC50 [1]: 31 µM

Cc1cccc(Nc2nc3cc(O)c(C(=O)O)cc3s2)c1
IC50 [1]: 15 µM

O=C(O)c1ccc2nc(Nc3ccccc3)sc2c1O
IC50 [1]: 71 µM

O=C(O)c1cc2sc(Nc3ccccc3)nc2cc1O
IC50 [1]: 25 µM | inhibition (RAW264.7 [20]): inactive | inhibition (RAW264.7 [21]): inactive

O=C(O)c1cc2[nH]c(-c3ccccc3)nc2cc1O
IC50 [1]: 32 µM

O=C(O)c1cc2nc(-c3ccccc3)oc2cc1O
IC50 [1]: 27 µM

O=C(O)c1cc2sc(Nc3cccc(Cl)c3)nc2cc1O
IC50 [1]: 21 µM

O=C(O)c1cc2nc(NCc3ccccc3)oc2cc1O
IC50 [1]: > 100 µM

O=C(O)CN1CC(=O)Oc2cc(O)c(C(=O)O)cc21
IC50 [1]: > 100 µM

O=C(O)c1cc2[nH]c(=O)oc2cc1O
IC50 [1]: > 100 µM

CC(C)(C)c1ccc(Nc2nc3cc(O)c(C(=O)O)cc3s2)cc1
IC50 [1]: 41 µM

O=C(O)c1cc2sc(Nc3ccc(Cl)cc3)nc2cc1O
IC50 [1]: 13 µM
